In publication PMC3700807 (Planta medica, 2011):
≈ marks a conversion by molar mass, not a printed value. Where two headings read alike, the source gives them in different places. Blank lines part the entries; values can stand above or below the compound they belong to.

Assays:
[1] = system: Leishmania donovani axenic amastigotes; test: Antileishmanial assay, axenic amastigotes; type: cell-based; conditions: for IC90: Leishmania donovani, 72 h, read-out: Leishmania donovani Axenic Amastigotes IC90
[2] = system: Leishmania donovani promastigotes; test: Antileishmanial assay, promastigotes; type: cell-based; conditions: for IC90: Leishmania donovani, 72 h, read-out: Leishmania donovani Promastigotes IC90
[3] = Cytotoxicity to PMA transformed THP1 cells; type: cell-based; conditions: human
[4] = system: Leishmania donovani amastigotes in THP1 macrophage cultures; test: Antileishmanial macrophage-amastigote assay; type: cell-based; conditions: mean ± S.D. of three observations; for IC50: Leishmania donovani, THP-1, read-out: Leishmania donovani Macrophage-Amastigotes IC50, amastigotes in THP1 macrophage cultures
[5] = system: Plasmodium falciparum D6 (chloroquine-sensitive clone); conditions: data reported previously; cited from earlier work
[6] = system: VERO cells; conditions: VERO cells cytotoxicity; data reported previously; cited from earlier work
[7] = system: Plasmodium falciparum W2 (chloroquine-resistant clone); conditions: data reported previously; cited from earlier work
[8] = system: Mycobacterium intracellulare (ATCC 23068); test: Antimicrobial susceptibility assay, M. intracellulare; type: cell-based; conditions: highest test concentration 20 μg/mL
Outline: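 Mycobacterium intracellulare (ATCC 23068) was tested by a modified broth susceptibility method, with growth detected in medium containing 5% Alamar Blue. IC50 was fitted against untreated controls from duplicate readings. MIC was taken as the lowest concentration with no detectable growth. For MBC, clear wells were subcultured onto agar and incubated until growth appeared. Ciprofloxacin was included as the drug control in each assay.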

[9] = system: Plasmodium falciparum D6 (chloroquine-sensitive clone); test: In vitro antiplasmodial assay; type: cell-based; conditions: chloroquine-sensitive clone D6
[10] = system: Staphylococcus aureus (ATCC 29213); test: Antimicrobial susceptibility assay, S. aureus; type: cell-based; conditions: highest test concentration 20 μg/mL
Outline: (§1)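 Bacteria were tested by a modified CLSI broth-dilution method, with growth read as optical density. Ciprofloxacin was the drug control in each assay. IC50 (50% inhibition relative to controls) was fitted from duplicate readings. MIC is the lowest concentration with no detectable growth. For MBC, 5 μL from each clear well was transferred to agar and incubated until growth appeared.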

[11] = system: C. glabrata (ATCC 90030); test: Antimicrobial susceptibility assay, C. glabrata; type: cell-based; conditions: highest test concentration 20 μg/mL
Outline: (§2)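 Yeasts were tested by a modified CLSI broth-dilution method, with growth monitored by optical density. Amphotericin B was the drug control in each assay. IC50 (50% inhibition vs controls) was curve-fitted from duplicate readings. MIC is the lowest concentration allowing no detectable growth. For MFC, 5 μL from each clear well was plated on agar and incubated until growth was seen.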

[12] = system: Aspergillus fumigatus (ATCC 204305); test: Antimicrobial susceptibility assay, A. fumigatus; type: cell-based; conditions: highest test concentration 20 μg/mL
Outline: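 Broth-dilution susceptibility test in medium with 5% Alamar Blue for growth detection. Amphotericin B was the drug control in each assay. IC50 (50% inhibition vs controls) was curve-fitted from duplicate readings. MIC is the lowest concentration with no detectable growth. For MFC, 5 μL from each clear well was moved to agar and incubated until growth appeared.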

[13] = system: Candida albicans (ATCC 90028); test: Antimicrobial susceptibility assay, C. albicans; type: cell-based; conditions: highest test concentration 20 μg/mL
Outline: as §2

[14] = system: Cryptococcus neoformans (ATCC 90113); test: Antimicrobial susceptibility assay, C. neoformans; type: cell-based; conditions: highest test concentration 20 μg/mL
Outline: as §2

[15] = system: methicillin-resistant S aureus (MRSA, ATCC 33591); test: Antimicrobial susceptibility assay, MRSA; type: cell-based, Staphylococcus aureus; conditions: highest test concentration 20 μg/mL
Outline: as §1

[16] = system: C. krusei (ATCC 6258); test: Antimicrobial susceptibility assay, C. krusei; type: cell-based; conditions: highest test concentration 20 μg/mL
Outline: as §2

[17] = system: VERO cells; test: Cytotoxicity to VERO cells; type: cell-based
[18] = system: Transformed THP1 cells; test: Cytotoxicity to PMA transformed THP1 cells; type: cell-based
[19] = system: Plasmodium falciparum W2 (chloroquine-resistant clone); test: In vitro antiplasmodial assay; type: cell-based; conditions: chloroquine-resistant clone W2
[20] = quoted as basis for basifying to pH 11; no reference given; cited from earlier work
[21] = 37 °C, 72 hours, mean ± S.D. of three observations
[22] = 26 °C, 72 hours, mean ± S.D. of three observations
[23] = amastigotes in THP1 macrophage cultures

Structure (SMILES): C[C@@H]1N[C@H](CCCCCCCCCCC2=C[C@@H](CCCCCCCCCC[C@@H]3CC[C@@H](O)[C@H](C)N3)[C@@H]3CCCN3C2)CC[C@H]1O [Compound 3, prosopilosine]
Leishmania donovani Axenic Amastigotes IC50 [1, 21]: 0.98 ± 0.12 µg/mL
IC90 [1]: 6.49 ± 0.84 µg/mL (≈ 10.3 µM)
Leishmania donovani Promastigotes IC50 [2, 22]: 0.17 ± 0.05 µg/mL
IC90 [2]: 6.33 ± 1.07 µg/mL (≈ 10 µM)
IC50 [3]: 2.33 ± 0.51 µg/mL (≈ 3.7 µM)
IC90 [3]: 3.89 ± 0.51 µg/mL (≈ 6.17 µM)

Structure (SMILES): C[C@@H]1N[C@H](CCCCCCCCCCc2cc(CCCCCCCCCC[C@H]3CC[C@@H](O)[C@@H](C)N3)c[n+]3c2CCC3)CC[C@H]1O [Compound 5, isoprosopilosidine]
IC90 [1]: 24.8 ± 3.7 µg/mL
IC90 [2]: 4.52 ± 0.74 µg/mL
IC50 [4]: 5.87 ± 0.76 µg/mL
IC50 ([3]; PMA transformed THP1 cells): 7.92 ± 1.22 µg/mL
IC90 ([3]; PMA transformed THP1 cells): 19 µg/mL

Structure (SMILES): C[C@H]1N[C@@H](CCCCCCCCCCC2=C[C@@H](CCCCCCCCCC[C@H]3CC[C@@H](O)[C@@H](C)N3)[C@@H]3CCCN3C2)CC[C@H]1O [Compound 6, juliprosopine]
Leishmania donovani Axenic Amastigotes IC50 [1, 21]: 1.92 ± 0.19 µg/mL
IC90 [1]: 6.25 ± 0.47 µg/mL (≈ 9.92 µM)
P. falciparum D6 IC50 [5]: 0.22 ± 0.025 µg/mL
Leishmania donovani Promastigotes IC50 [2, 22]: 0.29 ± 0.05 µg/mL
IC90 [2]: 1.14 ± 0.21 µg/mL (≈ 1.81 µM)
VERO IC50 [6]: 5 µg/mL
P. falciparum W2 IC50 [7]: 0.38 ± 0.05 µg/mL
IC50 [3]: 3.43 ± 0.32 µg/mL (≈ 5.44 µM)
IC90 [3]: 7.89 ± 1.2 µg/mL (≈ 12.5 µM)

Structure (SMILES): C[C@@H]1N[C@H](CCCCCCCCCCc2cc(CCCCCCCCCC[C@@H]3CC[C@H](O)[C@H](C)N3)c3[n+](c2)CCC3)CC[C@@H]1O [Compound 7, juliprosine]
Leishmania donovani Axenic Amastigotes IC50 [1, 21]: 2.58 ± 0.37 µg/mL
Leishmania donovani Axenic Amastigotes IC90 [1, 21]: 29.8 ± 4.3 µg/mL
M. intracellulare IC50 [8]: 0.80 µg/mL
M. intracellulare MBC [8]: 5 µg/mL
M. intracellulare MIC [8]: 1.25 µg/mL
P. falciparum D6 IC50 [9]: 0.17 ± 0.035 µg/mL
S. aureus IC50 [10]: 3.0 µg/mL
S. aureus MBC [10]: 10 µg/mL
S. aureus MIC [10]: 5.0 µg/mL
C. glabrata IC50 [11]: -/-/- ((-) = Not active at the highest test concentration of 20 μg/mL)
C. glabrata MFC [11]: -/-/- ((-) = Not active at the highest test concentration of 20 μg/mL)
C. glabrata MIC [11]: -/-/- ((-) = Not active at the highest test concentration of 20 μg/mL)
Leishmania donovani Promastigotes IC50 [2, 22]: 1.38 ± 0.23 µg/mL
Leishmania donovani Promastigotes IC90 [2, 22]: 5.85 ± 0.72 µg/mL
A. fumigatus IC50 [12]: -/-/- ((-) = Not active at the highest test concentration of 20 μg/mL)
A. fumigatus MFC [12]: -/-/- ((-) = Not active at the highest test concentration of 20 μg/mL)
A. fumigatus MIC [12]: -/-/- ((-) = Not active at the highest test concentration of 20 μg/mL)
C. albicans IC50 [13]: -/-/- ((-) = Not active at the highest test concentration of 20 μg/mL)
C. albicans MFC [13]: -/-/- ((-) = Not active at the highest test concentration of 20 μg/mL)
C. albicans MIC [13]: -/-/- ((-) = Not active at the highest test concentration of 20 μg/mL)
C. neoformans IC50 [14]: 0.17 µg/mL
C. neoformans MFC [14]: 0.63 µg/mL
C. neoformans MIC [14]: 0.63 µg/mL
MRSA IC50 [15]: 3.03 µg/mL
MRSA MBC [15]: 10 µg/mL
MRSA MIC [15]: 5.0 µg/mL
C. krusei IC50 [16]: -/-/- ((-) = Not active at the highest test concentration of 20 μg/mL)
C. krusei MFC [16]: -/-/- ((-) = Not active at the highest test concentration of 20 μg/mL)
C. krusei MIC [16]: -/-/- ((-) = Not active at the highest test concentration of 20 μg/mL)
VERO IC50 [17]: >23.8 µg/mL
Leishmania donovani Macrophage-Amastigotes IC50 [4, 23]: 3.08 ± 0.43 µg/mL
Leishmania donovani Macrophage-Amastigotes IC90 [4, 23]: 7.89 ± 1.91 µg/mL
Cytotoxicity (Transformed THP1 cells) IC50 [18]: 19.5 ± 1.0 µg/mL
Cytotoxicity (Transformed THP1 cells) IC90 [18]: >20 µg/mL
P. falciparum W2 IC50 [19]: 0.15 ± 0.06 µg/mL

Leishmania donovani Axenic Amastigotes IC50 [1, 21]: 2.09 ± 0.37 µg/mL
IC90 [1]: 14.7 ± 2.2 µg/mL (≈ 43.2 µM)
Leishmania donovani Promastigotes IC50 [2, 22]: 1.06 ± 0.32 µg/mL
IC90 [2]: 3.86 ± 0.41 µg/mL (≈ 11.3 µM)
IC50 [4]: 3 µg/mL (≈ 8.81 µM)
Leishmania donovani Macrophage-Amastigotes IC50 [4, 23]: 2.97 ± 0.44 µg/mL
Structure (SMILES): N=C(N)c1ccc(OCCCCCOc2ccc(C(=N)N)cc2)cc1 [Pentamidine, reference compound]
IC50 ([3]; PMA transformed THP1 cells): > 20 µg/mL
IC90 ([3]; PMA transformed THP1 cells): > 20 µg/mL

Structure (SMILES): NCCc1c[nH]c2ccccc12 [tryptamine]
pKa [20]: 10.2
